Screening data from PubChem.
Only some compounds are listed: those with a hit (about 1.2% of all), similar ones and a draw of the others.
ARFGAP1 inhibitor – inhibitors of rat ARFGAP1; AID 651572; 360,000 tested, 0.26% active; inhibition, % at 16.5 µM; Arfgap1-stimulated ARF1 GTP hydrolysis, GDP FP detection; Q62848;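 active means inhibition above a per-plate limit, mean inhibition of low control wells plus 3 SD, cut at about 25% in these data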
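system = rat Arfgap1 catalytic domain, aa 1-136 | technique = FP, GDP Alexa 633 tracer displaced from anti-GDP antibody, 620/688 nm | compound = one concentration, 16.5 µM, DMSO 1.26% | medium = HEPES-based buffer, pH 7.5 | timing = compound-enzyme preincubation 20 min, reaction 120 min, detection 60 min, 25 °C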
CR mimetic SO – caloric restriction mimetics inhibiting age-related superoxide in yeast | S. cerevisiae aged cells, superoxide DHE fluorescence; stronger effect = lower value | superoxide response (% of plate mean), % at 10 µM | 330,000 tested, 0.18% active | AID 2690;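 active means superoxide response under a set limit, about three screen SD below normal, cut at about 65% in these data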;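 further: yeast aged for seven days with compound at 30 °C before DHE staining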
ASAP1 GAP inh – ASAP1 ArfGAP inhibition; Q9ULH1; ASAP1-stimulated ARF1 GTP hydrolysis, GDP FP detection; inhibition, % at 16.5 µM; 360,000 tested, 0.19% active; AID 624377; in the data active means inhibition above about 25%
Target sequence (Q9ULH1 325-724 limits assumed): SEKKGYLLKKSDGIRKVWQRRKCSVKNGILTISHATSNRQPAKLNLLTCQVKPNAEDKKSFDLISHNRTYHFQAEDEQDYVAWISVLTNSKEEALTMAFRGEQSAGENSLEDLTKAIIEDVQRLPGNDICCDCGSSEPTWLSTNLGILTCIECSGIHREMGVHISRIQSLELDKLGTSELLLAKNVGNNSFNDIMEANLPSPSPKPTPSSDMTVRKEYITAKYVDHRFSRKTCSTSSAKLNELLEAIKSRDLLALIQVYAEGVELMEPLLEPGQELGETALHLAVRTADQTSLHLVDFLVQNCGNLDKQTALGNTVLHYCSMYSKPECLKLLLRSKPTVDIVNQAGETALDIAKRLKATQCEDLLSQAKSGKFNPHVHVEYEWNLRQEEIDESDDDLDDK
procasp7 counter – counter-screen for procaspase-3 activators: activators of human procaspase-7; recombinant procaspase-7, Ac-DEVD-pNA absorbance 405 nm; D23A/D198A/D206A triple mutant, cannot self-cleave; scale: DMSO 0, 5 µM enzyme 100; activation, % at 8.5 µM; P55210; 330,000 tested, 0.093% active;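 active means percent activation above the screen-wide mean plus 3 SD, cut at about 25% in these data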
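buffer or medium = Zinc-free HEPES/NaCl buffer, pH 7.4 | material = Procaspase-7 triple mutant (PC-7 D3A) | input = 2 µM procaspase-7 mutant as dispensed | signal = Epi-absorbance of released pNA at 405 nm, two timepoints | timing = 1 h preincubation, 2 h reaction | replicates = singlicate compound testing | evaluation = % activation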
LANA-H2B inh – blocks KSHV LANA binding to histone H2A/H2B; inhibition, % (concentration not given with the values); cell-free LANA-H2A/H2B peptide, fluorescence polarization; 320,000 tested, 0.6% active; in the data active means inhibition mostly above about 10%, no sharp cut-off; inactive means mostly below about 6.7%
procasp3 activ – procaspase-3 (human) activation. activation, % at 8.5 µM. P42574. 330,000 tested, 0.11% active. recombinant procaspase-3 D3A, Ac-DEVD-pNA absorbance 405 nm;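 active means activation above the mean of all tested compounds plus 3 SD, cut at about 21% in these data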
Target sequence (P42574 whole entry D9A/D28A/D175A): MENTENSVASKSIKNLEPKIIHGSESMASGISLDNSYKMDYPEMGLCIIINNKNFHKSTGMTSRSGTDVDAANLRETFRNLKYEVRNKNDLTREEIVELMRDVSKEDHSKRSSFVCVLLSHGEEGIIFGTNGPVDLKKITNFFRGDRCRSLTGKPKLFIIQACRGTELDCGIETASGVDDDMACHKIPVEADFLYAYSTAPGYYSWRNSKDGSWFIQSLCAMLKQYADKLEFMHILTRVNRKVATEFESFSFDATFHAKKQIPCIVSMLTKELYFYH
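Assay system: Procaspase-3 D3A mutant, all three cleavage aspartates alanine. Buffer or medium: Zinc-free HEPES saline buffer with Triton X-100. Times: 1 h compound preincubation, 2 h substrate hydrolysis at 25 °C. Measured by: 405 nm absorbance of p-nitroaniline, reads at 0 and 120 min. Read-out basis: percent activation relative to control range. Replicates: singlicate.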
CR mimetic CP – yeast aging superoxide inhibition, cherry pick confirmation; shares compounds with CR mimetic SO; 850 tested, 1% active; AID 434994; S. cerevisiae aging, superoxide DHE fluorescence; stronger effect = lower value; superoxide response (% of plate), % at 10 µM;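 active means superoxide signal below 65% of the plate average of sample wells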;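 further: cells aged with compound for 7 days at 30 degrees C before staining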
DHE counter – compound alters DHE oxidation or fluorescence in yeast. shares compounds with CR mimetic SO. S. cerevisiae BY4741, flow cytometry; stronger effect = lower value. fluorescence response, % at 10 µM. 850 tested, under 10 active. AID 435000;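 active means fluorescence response below 15%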;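 further: lower means stronger quenching of DHE signal or ROS scavenging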
Of the large screens only hits and unclear results are named; the others gave an inactive call (follow-up assays come after a bar, where shown).

COc1ccc(CCNC(=O)c2cnccn2)cc1	none
Cc1ncc(CO)c(/C=N/NC(=O)c2ccc(O)cc2)c1O	none
COC1CC(NC(C)=O)C(OC(=O)c2ccccc2)C(CBr)O1 (stereo not drawn)	none (no result: CR mimetic SO, procasp7 counter, LANA-H2B inh, procasp3 activ)
CCc1cccc(C)c1NC(=O)COC(=O)c1ccc2c(c1)S(=O)(=O)c1ccccc1C2=O	CR mimetic SO 59 | CR mimetic CP inactive | DHE counter inactive
Fc1ccc(Cn2nnc3ccccc32)cc1	CR mimetic SO 64 (no result: ARFGAP1 inhibitor, ASAP1 GAP inh) | CR mimetic CP inactive | DHE counter inactive
COc1ccc(NC(=O)CC(=O)Nc2ccc(OC)cc2OC)c(OC)c1	none
CC(C)(c1cc(Br)c(O)c(Br)c1)c1cc(Br)c(O)c(Br)c1	CR mimetic SO 43 | CR mimetic CP inactive | DHE counter inactive
Cc1ccc(C(=O)N2CCN(c3ccccc3Cl)CC2)cc1[N+](=O)[O-]	none | CR mimetic CP inactive | DHE counter inactive
COc1ccc(CN2CCN(Cc3ccc(Br)cc3)CC2)c(OC)c1OC	CR mimetic SO 46 | CR mimetic CP inactive | DHE counter inactive
COc1ccc(CCNC(=O)c2ccc(NS(=O)(=O)c3ccc4[nH]c(=O)[nH]c4c3)cc2)cc1	none
CC(=O)n1c2ccccc2c2ccccc21	none | CR mimetic CP inactive | DHE counter inactive
COc1ccc(/C=C2\SC(=S)N(CCCC(=O)Nc3ccc(C(=O)O)cc3)C2=O)cc1OC	CR mimetic SO 63 | CR mimetic CP inactive | DHE counter inactive
CC(=O)C1=C(O)C(=O)N(CCc2ccccc2)C1c1ccccc1[N+](=O)[O-] (stereo not drawn)	CR mimetic SO 59 | CR mimetic CP inactive | DHE counter inactive
Cc1ccc(-c2nc3ccccc3c(=O)n2O)cc1	CR mimetic SO 59 | CR mimetic CP inactive | DHE counter inactive
CCn1c(SCC(=O)Nc2ccc(OC)c(OC)c2)nnc1-c1cccs1	none | CR mimetic CP inactive | DHE counter inactive
N#C/C(C(=O)Oc1ccccc1)=C1/Nc2ccccc2-c2ccccc21	none (no result: CR mimetic SO, procasp7 counter, LANA-H2B inh, procasp3 activ)
c1ccc2nc3ccccc3nc2c1	CR mimetic SO 64 | CR mimetic CP inactive | DHE counter inactive
Cc1ccccc1NS(=O)(=O)c1ccc2c(c1)CCC(=O)N2	none (no result: CR mimetic SO, procasp7 counter, LANA-H2B inh, procasp3 activ)
CC1CCCCN1S(=O)(=O)c1ccc(C(=O)Nc2nnc(C3CC3)o2)cc1 (stereo not drawn)	none | CR mimetic CP inactive | DHE counter inactive
C=CCN1C(=O)/C(=C\C=C2\N(C)c3ccccc3C2(C)C)SC1=S	CR mimetic SO 57 | CR mimetic CP inactive | DHE counter inactive
COC(=O)[C@]12C[C@H](CC(=O)N3CCOCC3)C(=O)N(Cc3ccccc3)C1=C[C@H](C(C)(C)C)O[C@@H]2C	none (no result: CR mimetic SO, procasp7 counter, LANA-H2B inh, procasp3 activ)
O=C(O)C1CCCN1S(=O)(=O)c1ccc(Cl)cc1 (stereo not drawn)	none | CR mimetic CP inactive | DHE counter inactive
COc1ccccc1Oc1ccc2c(c1)C(=O)N(CC(=O)O)C2=O	CR mimetic SO 40 (no result: ARFGAP1 inhibitor, ASAP1 GAP inh) | CR mimetic CP inactive | DHE counter inactive
O=C(NCCCn1ccnc1)C1CC(c2ccccc2Cl)=NO1 (stereo not drawn)	none
Cc1cn([C@H]2C[C@H](O)[C@@H](CCC(=O)NCCc3cccs3)O2)c(=O)[nH]c1=O	none (no result: CR mimetic SO, procasp7 counter, LANA-H2B inh, procasp3 activ)
CCSc1nc(O)cc(=O)[nH]1	none
O=C(O)C1CSC(c2ccc(O)c([N+](=O)[O-])c2)N1 (stereo not drawn)	none (no result: CR mimetic SO, procasp7 counter, LANA-H2B inh, procasp3 activ)
CCOc1ccc2cc(C3CC(c4ccco4)=NN3S(=O)(=O)c3ccccc3)c(Cl)nc2c1 (stereo not drawn)	none
Cc1cccc(OCCCC(=O)Nc2ccc(Cl)c(S(=O)(=O)N3CCOCC3)c2)c1	none
C[C@@H](C(=O)OCC(=O)NCCc1ccc(S(N)(=O)=O)cc1)N1C(=O)C2CCCCC2C1=O (stereo partly drawn)	CR mimetic SO 65 | CR mimetic CP inactive | DHE counter inactive
Cc1cc[n+](-c2[nH]c(=O)sc2/C=N/NC([S-])=Nc2ccccc2)cc1C	none (no result: LANA-H2B inh)
CC1CN(C(=O)Cn2cc(S(=O)(=O)CC(=O)N(C)c3ccccc3)c3ccccc32)CC(C)O1 (stereo not drawn)	none
c1ccc2c(Nc3nncs3)c3ccccc3nc2c1	none
Cc1[nH]nc2c1C(c1ccc3c(c1)OCO3)N(Cc1ccccc1)C2=O (stereo not drawn)	none (no result: CR mimetic SO, procasp7 counter, LANA-H2B inh, procasp3 activ)
Cc1cnc(C(=O)OCC(=O)Nc2cc(-c3ccccc3)nn2-c2ccccc2)cn1	none
Cc1ccc2nc(-c3ccc(NS(=O)(=O)c4ccc(F)c(F)c4)cc3)sc2c1	none
CC1(C)CC(NCc2cccc([N+](=O)[O-])c2)CC(C)(C)N1	CR mimetic SO 62 | CR mimetic CP inactive | DHE counter inactive
Cc1sc(NC(=O)CN2C(=O)NC3(CCCC3)C2=O)nc1-c1ccc(F)cc1	none
CCn1c2ccccc2c2cc(NC(=O)C(C)C)ccc21	none | CR mimetic CP inactive | DHE counter inactive
Cc1ccc(-c2csc(NC(=O)c3ccc(F)cc3)c2C(=O)O)cc1	CR mimetic SO 65 | CR mimetic CP inactive | DHE counter inactive
CC1CCC(NC(=O)C2CCC(CNS(=O)(=O)c3ccc4c(c3)C(C)(C)C(=O)N4C)CC2)CC1 (stereo not drawn)	none (no result: CR mimetic SO, procasp7 counter, LANA-H2B inh, procasp3 activ)
COc1ccc2nc3ccccc3nc2c1N	CR mimetic SO 49 | CR mimetic CP 57 | DHE counter inactive
O=C(NC(=O)N1CCCC1)c1csnn1	CR mimetic SO 64 | CR mimetic CP inactive | DHE counter inactive
[O-][n+]1c2ccccc2[n+]([O-])c2cc(O)ccc21	CR mimetic SO 51 | CR mimetic CP 61 | DHE counter inactive
Cc1ccc(N2CCN(C(=O)c3cccc([N+](=O)[O-])c3)CC2)cc1Cl	none | CR mimetic CP inactive | DHE counter inactive
Cc1occc1C(=O)N1CCCC(CCC(=O)NCc2ccc(F)c(F)c2)C1 (stereo not drawn)	none
CCCOc1ccc2cc(-c3ccccn3)c(=O)oc2c1	CR mimetic SO 60 | CR mimetic CP inactive | DHE counter inactive
Cc1cc(C)cc(OCC(=O)NN2Cc3ccccc3C2=N)c1	none
COc1cc(NC(=O)CSc2nnc3n2C(C)(C)Cc2ccccc2-3)cc(OC)c1	CR mimetic SO 65 | CR mimetic CP inactive | DHE counter inactive
C[C@]12CC[C@@H]3c4ccc(O)cc4CC[C@H]3[C@@H]1CC[C@@H]2O	none
Cc1ccc(/C=N\NC(=O)COc2ccc(C)cc2[N+](=O)[O-])cc1	none
O=C(NCCc1ccc(Cl)cc1)C1CCCN1C(=O)Nc1ccccc1 (stereo not drawn)	none
Cc1ccccc1NC(=O)c1cc[n+]([O-])cc1	none
